According to ChEMBL document CHEMBL5055625, “Saturated Oxo Fatty Acids (SOFAs): A Previously Unrecognized Class of Endogenous Bioactive Lipids Exhibiting a Cell Growth Inhibitory Activity” (J Med Chem, 2021):
pIC50: −log10 of the molar value. Calls of active or inactive are those of the source. The rule behind the calls is not given here.

Key:
[1] = tested on: A549; test: Growth inhibition of human A549 cells at 50 microM measured after 72 hrs by MTT assay; format: functional; details: for inhibition of growth at 50 µM: read-out: GI
Method in brief: (§1)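 A549, Caco-2 and SF268 cells were grown in DMEM (4.5 g/L glucose) with 10% heat-inactivated FBS and pen-strep at 37 °C, 5% CO2. After 24 h, medium was replaced with compound at 10, 25, 35, 50 or 75 μM (final 0.5% DMSO; vehicle controls) for 72 h. MTT (0.25 mg/mL final) was added for 3 h, formazan was dissolved in DMSO, and A570 minus A690 was read. Triplicate wells per condition were normalized to DMSO control as 100%; IC50 was taken from dose-response curves over ≥3 experiments.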

[2] = tested on: A549; test: Growth inhibition of human A549 cells measured after 72 hrs by MTT assay; format: functional, cell-based; details: A549, 72 h; method in brief: as §1
[3] = tested on: Caco-2; test: Growth inhibition of human Caco-2 cells up to 75 uM measured after 72 hrs by MTT assay; format: functional, cell-based; method in brief: as §1
[4] = tested on: SF-268; test: Growth inhibition of human SF-268 cells upto 75 microM measured after 72 hrs by MTT assay; format: functional, cell-based; method in brief: as §1
[5] = tested on: HUVEC; test: Growth inhibition of HUVEC cells upto 75 microM measured after 72 hrs by MTT assay; format: cell-based; details: human
[6] = tested on: A549; test: Antitumor activity against human A549 cells assessed as decrease in STAT3 mRNA expression measured at 50 microM by RT-PCR analysis; format: functional, cell-based
Method in brief: (§2)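 A549 cells were treated with 50 μM compound alongside DMSO controls. mRNA levels were measured by quantitative real-time RT-PCR and expressed relative to the DMSO control.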

[7] = tested on: A549; test: Antitumor activity against human A549 cells assessed as decrease in c-myc mRNA expression measured at 50 microM by RT-PCR analysis; format: functional, cell-based; method in brief: as §2
[8] = biological target: Signal transducer and activator of transcription 3 (Homo sapiens) (UniProt P40763); test: Inhibition of phosphorylated STAT3 expression in human A549 cells measured at 50 uM by Western blot analysis; format: cell-based
Method in brief: (§3)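 A549 cells were treated with 50 μM compound or DMSO and lysed in RIPA buffer; lysates were spun at 17 000g for 15 min at 4 °C and protein was measured by Bradford assay. 35 μg of protein was run on SDS-PAGE and semidry-transferred to nitrocellulose, then blocked 1 h in 5% BSA/TBS-0.1% Tween-20. Blots were probed overnight at 4 °C with anti-phospho-STAT3 and anti-STAT3 (1:1000) plus β-actin (1:20 000) as loading control, followed by secondary antibodies for 1.30 h at r.t.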

[9] = tested on: A549; test: Down regulation of […] protein expression in human A549 cells measured at 50 uM by Western blot analysis; format: functional, cell-based; method in brief: as §3

Signal transducer and activator of transcription 3 (Homo sapiens), sequence (P40763 whole entry): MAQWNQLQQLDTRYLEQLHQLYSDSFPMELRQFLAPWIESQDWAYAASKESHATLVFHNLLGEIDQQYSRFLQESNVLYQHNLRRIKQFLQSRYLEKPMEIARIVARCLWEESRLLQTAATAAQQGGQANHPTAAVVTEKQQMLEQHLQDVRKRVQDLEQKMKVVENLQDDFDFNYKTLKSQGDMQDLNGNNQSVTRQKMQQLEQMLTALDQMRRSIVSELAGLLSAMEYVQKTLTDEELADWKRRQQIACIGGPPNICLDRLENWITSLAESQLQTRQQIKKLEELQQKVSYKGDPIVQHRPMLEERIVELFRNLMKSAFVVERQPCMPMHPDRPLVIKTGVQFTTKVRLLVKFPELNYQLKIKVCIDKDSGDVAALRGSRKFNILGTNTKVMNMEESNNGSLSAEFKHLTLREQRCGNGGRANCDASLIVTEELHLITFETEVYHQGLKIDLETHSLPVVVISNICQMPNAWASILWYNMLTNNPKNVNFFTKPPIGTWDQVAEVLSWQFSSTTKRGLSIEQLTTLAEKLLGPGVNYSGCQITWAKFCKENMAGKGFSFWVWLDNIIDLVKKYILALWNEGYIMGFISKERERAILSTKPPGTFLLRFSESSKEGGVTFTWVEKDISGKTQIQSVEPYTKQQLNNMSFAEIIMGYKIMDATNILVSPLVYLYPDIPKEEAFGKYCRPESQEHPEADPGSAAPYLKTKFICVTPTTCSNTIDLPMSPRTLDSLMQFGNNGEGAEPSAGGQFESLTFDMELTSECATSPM

SMILES | pIC50 [2] | inhibition [8] | inhibition of growth at 50 µM [1] [%] | growth inhibition (GI) [3] | growth inhibition (GI) [4] | Activity [5] | growth inhibition (GI) [1] | Activity [6] | Activity [7] | Activity [9]
CCCCCCCCCCCCCC(=O)CCCC(=O)O | 4.31 |  | > 50 |  |  |  |  |  |  | 
CCCCCCCCCCC[C@@H](O)CCCCCC(=O)O |  |  | > 50 |  |  | Non-Toxic |  |  |  | 
CCCCCCCCCCCCCCCC(=O)O |  |  |  |  |  |  | inactive |  |  | 
CCCCCCCCCC(O)CCCCCCCC(=O)O (stereo not drawn) |  |  | > 50 |  |  |  |  |  |  | 
CCCCCCCCCCCCCCCCCC(=O)O |  |  |  |  |  |  | inactive |  |  | 

Second part, led by results:

pIC50 [2] | inhibition [8] | SMILES | inhibition of growth at 50 µM [1] [%] | growth inhibition (GI) [3] | growth inhibition (GI) [4] | Activity [5] | growth inhibition (GI) [1] | Activity [6] | Activity [7] | Activity [9]
4.43 |  | CCCCCCCCCCC(=O)CCCCCCC(=O)O | > 50 | inactive | inactive |  |  |  |  | 
4.59 | Active | CCCCCCCCCCCCC(=O)CCCCC(=O)O | > 50 | inactive | inactive | Non-Toxic |  | Active | Active | Active
4.55 | Active | CCCCCCCCCCCC(=O)CCCCCC(=O)O | > 50 | inactive | inactive |  |  | Active | Active | Active
